# Experimental data: ChEMBL document CHEMBL2346583, “Synthesis of new fluorinated, 2-substituted 5-pyrrolidinylsulfonyl isatin derivatives as caspase-3 and caspase-7 inhibitors: nonradioactive counterparts of putative PET-compatible apoptosis imaging agents” (Bioorg Med Chem, 2013)
# pIC50: −log10 of the molar value.
# Experiments:
# Caspase-7 = molecular target: T1, Caspase-7 (Homo sapiens, UniProt P55210); assay: Inhibition of human recombinant caspase 7 assessed as decrease in AMC release using Ac-Asp-Glu-Val-Asp-AMC as substrate preincubated with enzyme for 10 mins prior to substrate addition measured after 10 mins by fluorescence microplate analysis
# T1 sequence (P55210 whole entry): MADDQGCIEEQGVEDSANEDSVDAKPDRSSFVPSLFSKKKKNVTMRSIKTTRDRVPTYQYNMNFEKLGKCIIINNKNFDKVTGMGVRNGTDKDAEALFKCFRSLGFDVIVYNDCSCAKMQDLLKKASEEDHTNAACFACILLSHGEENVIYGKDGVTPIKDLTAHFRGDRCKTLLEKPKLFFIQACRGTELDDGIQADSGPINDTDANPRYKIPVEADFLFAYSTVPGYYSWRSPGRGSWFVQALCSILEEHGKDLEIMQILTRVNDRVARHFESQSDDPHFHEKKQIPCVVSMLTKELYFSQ
# Procedure, shortened: (§1)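 Recombinant human caspase at 0.5 units per assay (defined as 500 pmol substrate converted in 60 min), diluted in reaction buffer. Compounds in DMSO, tested at final concentrations from 500 µM down to 5 pM in tenfold steps. Enzyme and compound pre-incubated for 10 min at 37 °C. AMC peptide substrate then added to a final 10 µM and reacted for 10 min. IC50 obtained by nonlinear regression.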
# Caspase-6 = molecular target: T2, Caspase-6 (Homo sapiens, UniProt P55212); assay: Inhibition of human recombinant caspase 6 assessed as decrease in AMC release using Ac-Val-Glu-Ile-Asp-AMC as substrate preincubated with enzyme for 10 mins prior to substrate addition measured after 10 mins by fluorescence microplate analysis; procedure, shortened: as §1
# T2 sequence (P55212 whole entry): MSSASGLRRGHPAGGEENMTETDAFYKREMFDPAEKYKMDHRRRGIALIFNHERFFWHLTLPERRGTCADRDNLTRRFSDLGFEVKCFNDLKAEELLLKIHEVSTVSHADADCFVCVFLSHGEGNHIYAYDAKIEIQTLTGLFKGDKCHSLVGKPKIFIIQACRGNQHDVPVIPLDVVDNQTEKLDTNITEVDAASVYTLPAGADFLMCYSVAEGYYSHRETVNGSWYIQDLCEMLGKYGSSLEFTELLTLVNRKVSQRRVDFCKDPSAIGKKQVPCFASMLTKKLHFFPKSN
# Caspase-1 = molecular target: T3, Caspase-1 (Homo sapiens, UniProt P29466); assay: Inhibition of human recombinant caspase 1 assessed as decrease in AMC release using Ac-Tyr-Val-Ala-Asp-AMC as substrate preincubated with enzyme for 10 mins prior to substrate addition measured after 10 mins by fluorescence microplate analysis; procedure, shortened: as §1
# T3 sequence (P29466 whole entry): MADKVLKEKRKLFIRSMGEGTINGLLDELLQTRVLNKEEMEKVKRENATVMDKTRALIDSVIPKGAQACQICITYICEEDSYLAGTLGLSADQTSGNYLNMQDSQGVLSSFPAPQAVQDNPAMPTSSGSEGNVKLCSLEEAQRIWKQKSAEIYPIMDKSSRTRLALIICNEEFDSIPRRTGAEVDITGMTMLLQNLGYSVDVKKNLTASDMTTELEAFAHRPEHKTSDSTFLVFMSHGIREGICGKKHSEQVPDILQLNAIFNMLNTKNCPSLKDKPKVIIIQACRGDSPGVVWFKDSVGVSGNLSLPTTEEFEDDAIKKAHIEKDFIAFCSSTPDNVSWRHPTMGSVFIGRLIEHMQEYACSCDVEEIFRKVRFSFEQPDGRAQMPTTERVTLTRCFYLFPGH
# Caspase-3 = molecular target: T4, Caspase-3 (Homo sapiens, UniProt P42574); assay: Inhibition of human recombinant caspase 3 assessed as decrease in AMC release using Ac-Asp-Glu-Val-Asp-AMC as substrate preincubated with enzyme for 10 mins prior to substrate addition measured after 10 mins by fluorescence microplate analysis; procedure, shortened: as §1
# T4 sequence (P42574 whole entry): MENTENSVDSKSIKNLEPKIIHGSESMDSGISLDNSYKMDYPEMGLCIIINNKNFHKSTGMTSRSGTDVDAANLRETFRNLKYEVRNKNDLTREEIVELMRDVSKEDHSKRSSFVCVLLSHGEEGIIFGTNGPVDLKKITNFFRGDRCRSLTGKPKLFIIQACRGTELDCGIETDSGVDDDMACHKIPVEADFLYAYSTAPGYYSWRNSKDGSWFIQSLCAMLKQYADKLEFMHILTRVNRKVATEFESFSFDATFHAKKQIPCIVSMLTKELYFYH
Compound,pIC50 (Caspase-7),pIC50 (Caspase-6),pIC50 (Caspase-1),pIC50 (Caspase-3)
O=C1Nc2ccc(S(=O)(=O)N3CCC[C@H]3COCCF)cc2C1=O,5.88,< 3.30,4.74,6.46
COCC[C@@H]1CCCN1S(=O)(=O)c1ccc2c(c1)C(=O)C(=O)N2,6.27,< 3.30,4.92,6.46
CCOC[C@@H]1CCCN1S(=O)(=O)c1ccc2c(c1)C(=O)C(=O)N2,7.88,< 3.30,< 3.30,5.95
O=C1Nc2ccc(S(=O)(=O)N3CCC[C@H]3COCC(F)(F)F)cc2C1=O,5.85,< 3.30,4.83,5.97
CCCCN1C(=O)C(=O)c2cc(S(=O)(=O)N3CCC[C@H]3COCC(F)(F)F)ccc21,8.13,< 3.30,4.59,7.33
CCCCN1C(=O)C(=O)c2cc(S(=O)(=O)N3CCC[C@H]3CCOC)ccc21,7.61,< 3.30,4.81,7.03
COCCCC1CCCN1S(=O)(=O)c1ccc2c(c1)C(=O)C(=O)N2 (racemic),6.90,< 3.30,4.94,5.80
CCCCN1C(=O)C(=O)c2cc(S(=O)(=O)N3CCCC3CCCOC)ccc21 (racemic),6.29,< 3.30,< 3.30,6.77

# Continued, values first:
pIC50 (Caspase-7),pIC50 (Caspase-6),pIC50 (Caspase-1),pIC50 (Caspase-3),Compound
7.47,< 3.30,< 3.30,6.74,COCCCC1CCCN1S(=O)(=O)c1ccc2c(c1)C(=O)C(=O)N2CCCCF (racemic)
6.58,< 3.30,4.51,6.83,O=C1C(=O)N(CCCCF)c2ccc(S(=O)(=O)N3CCC[C@H]3COCC(F)(F)F)cc21
7.19,5.58,4.74,7.59,CCCCN1C(=O)C(=O)c2cc(S(=O)(=O)N3CCC[C@H]3COCC)ccc21
8.01,< 3.30,4.34,7.13,O=C1C(=O)N(CCCCF)c2ccc(S(=O)(=O)N3CCC[C@H]3COCCF)cc21
6.66,< 3.30,< 3.30,6.44,CCOC[C@@H]1CCCN1S(=O)(=O)c1ccc2c(c1)C(=O)C(=O)N2CCCCF
7.91,5.99,5.13,7.03,COCC[C@@H]1CCCN1S(=O)(=O)c1ccc2c(c1)C(=O)C(=O)N2CCCCF
7.40,< 3.30,4.61,8.32,CCCCN1C(=O)C(=O)c2cc(S(=O)(=O)N3CCC[C@H]3COCCF)ccc21
